≈ marks a conversion by molar mass, not a printed value.
Tests used:
[1] = tested on: Bacillus subtilis; experiment: Minimum inhibitory concentration was measured against Bacillus subtilis ATCC 6633.; format: functional
Outline: (§1)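 Agar dilution and microtiter broth dilution, with incubation in Mueller-Hinton medium; MIC expressed in mg/L.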

[2] = tested on: Escherichia coli; experiment: Minimum inhibitory concentration was measured against Escherichia coli ATCC 25992.; format: functional; outline: as §1
[3] = tested on: Enterobacter cloacae; experiment: Minimum inhibitory concentration was measured against Enterobacter cloacae ATCC 23355; format: functional; outline: as §1
[4] = tested on: Klebsiella pneumoniae; experiment: Minimum inhibitory concentration was measured against Klebsiella pneumoniae ATCC 13883; format: functional; outline: as §1
[5] = tested on: Pseudomonas aeruginosa; experiment: Minimum inhibitory concentration was measured against Pseudomonas aeruginosa ATCC 27853; format: functional; outline: as §1
[6] = tested on: Serratia marcescens; experiment: Minimum inhibitory concentration was measured against Serratia marcescens S69.; format: functional; outline: as §1
[7] = tested on: Staphylococcus epidermidis; experiment: Minimum inhibitory concentration was measured against Staphylococcus epidermidis ATCC 12228.; format: functional; outline: as §1
[8] = tested on: Serratia marcescens; experiment: Minimum inhibitory concentration was measured against Serratia marcescens ATCC 8100; format: functional; outline: as §1
[9] = tested on: Salmonella typhimurium; experiment: (§2) Minimum inhibitory concentration was measured against Salmonella Typhimurium ATCC 14028; format: functional, Salmonella enterica subsp. enterica serovar Typhimurium; outline: as §1
[10] = tested on: Staphylococcus aureus; experiment: Minimum inhibitory concentration was measured against Staphylococcus aureus ATCC 25923; format: functional; outline: as §1
[11] = tested on: Serratia marcescens; experiment: Minimum inhibitory concentration was measured against Serratia marcescens S20.; format: functional; outline: as §1
[12] = tested on: Salmonella typhimurium; experiment: as §2; format: functional, salmonella typhimurium a; conditions: Salmonella enterica; outline: as §1
[13] = tested on: Escherichia coli; experiment: Minimum inhibitory concentration was measured against Escherichia coli 001574-1 producing APH-(3'') modifying enzyme; format: functional
Outline: (§3)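 MICs were determined by agar dilution and by microtiter (broth) dilution in Mueller-Hinton medium against strains producing defined aminoglycoside-modifying enzymes. Values are reported in mg/L.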

[14] = tested on: Escherichia coli; experiment: Minimum inhibitory concentration was measured against Escherichia coli 71120101 producing AAD-(4')) modifying enzyme; format: functional; outline: as §3
[15] = tested on: Escherichia coli; experiment: Minimum inhibitory concentration was measured against Escherichia coli 72091801 producing AAC-(3)-I modifying enzyme; format: functional; outline: as §3
[16] = tested on: Escherichia coli; experiment: Minimum inhibitory concentration was measured against Escherichia coli 73110901 producing AAC-(6')-I) modifying enzyme; format: functional; outline: as §1
[17] = tested on: Escherichia coli; experiment: Minimum inhibitory concentration was measured against Escherichia coli 76070703 producing AAC-(3)-I modifying enzyme; format: functional; outline: as §3
[18] = tested on: Escherichia coli; experiment: Minimum inhibitory concentration was measured against Escherichia coli 00000589 producing APH-(3'') modifying enzyme; format: functional; outline: as §3
[19] = tested on: Escherichia coli; experiment: Minimum inhibitory concentration was measured against Escherichia coli OLA 290R5 producing AAD-(2'')-modifying enzyme; format: functional; outline: as §3
[20] = tested on: Klebsiella pneumoniae; experiment: Minimum inhibitory concentration was measured against Klebsiella pneumoniae 00GT3020 producing AAD-(2'')-modifying enzyme; format: functional; outline: as §3
[21] = tested on: Providencia stuartii; experiment: Minimum inhibitory concentration was measured against Providencia stuartii 00000164 producing AAC-(2'') modifying enzyme; format: functional; outline: as §1
[22] = tested on: Providencia stuartii; experiment: Minimum inhibitory concentration was measured against Providencia stuartii 72052305 producing AAC-(2'') modifying enzyme; format: functional; outline: as §1
[23] = tested on: Providencia stuartii; experiment: Minimum inhibitory concentration was measured against Providencia stuartii 75082808 producing AAC-(2'') modifying enzyme; format: functional; outline: as §1
[24] = tested on: Serratia marcescens; experiment: Minimum inhibitory concentration was measured against Serratia marcescens 75012711 producing AAD-(2'')+AAC(6'') modifying enzyme; format: functional; outline: as §1
[25] = tested on: Serratia marcescens; experiment: microbe, parasite or virus in culture
[26] = tested on: Escherichia coli; experiment: Minimum inhibitory concentration was measured against Escherichia coli 0000JR66 producing AAD-(2'')-modifying enzyme; format: functional; outline: as §1
[27] = tested on: Klebsiella pneumoniae; experiment: (§4) Minimum inhibitory concentration was measured against Klebsiella pneumoniae 7608271 producing AAC-(3)-II modifying enzyme; format: functional; outline: as §1
[28] = tested on: Klebsiella pneumoniae; experiment: Minimum inhibitory concentration was measured against Klebsiella pneumoniae 75012101 producing AAD-(2'')-modifying enzyme; format: functional; outline: as §1
[29] = tested on: Klebsiella pneumoniae; experiment: Minimum inhibitory concentration was measured against Klebsiella pneumoniae 760070702 producing AAC-(3)-I modifying enzyme; format: functional; outline: as §1
[30] = tested on: Staphylococcus aureus; experiment: Minimum inhibitory concentration was measured against Staphylococcus aureus 76080401 producing AAD-(4')) modifying enzyme; format: functional; outline: as §1
[31] = tested on: Klebsiella pneumoniae; experiment: as §4; format: functional; outline: as §1; remark: listed apart in the source
[32] = in the assay text read “AAC-(2')” for “AAC-(2'')”

NC[C@H]1O[C@H](O[C@H]2[C@H](O)[C@@H](O[C@H]3O[C@H](CO)[C@@H](O)[C@H](N)[C@H]3O)[C@H](N)C[C@@H]2N)[C@H](N)[C@@H](O)[C@@H]1O [BEKANAMYCIN]
MIC [1]: 0.5 µg/mL (≈ 1.03 µM)
MIC [2]: 1 µg/mL (≈ 2.07 µM)
MIC [3]: 0.25 µg/mL (≈ 0.517 µM)
MIC [4]: 0.25 µg/mL (≈ 0.517 µM)
MIC [5]: > 128 µg/mL
MIC [6]: > 64 µg/mL
MIC [7]: 0.25 µg/mL (≈ 0.517 µM)
MIC [8]: 1 µg/mL (≈ 2.07 µM)
MIC ([9]; Salmonella enterica): 1 µg/mL (≈ 2.07 µM)
MIC [10]: 0.5 µg/mL (≈ 1.03 µM)
MIC [11]: > 64 µg/mL

CC(=O)NCC1OC(OC2C(O)C(OC3OC(CN)C(O)C(O)C3N)C(N)CC2(N)CO)C(O)C(N)C1O (stereo unspecified)
MIC [1]: 8 µg/mL (≈ 14.4 µM)
MIC [2]: 4 µg/mL (≈ 7.21 µM)
MIC [3]: 0.25 µg/mL (≈ 0.451 µM)
MIC [4]: 2 µg/mL (≈ 3.61 µM)
MIC [5]: > 128 µg/mL
MIC [6]: > 64 µg/mL
MIC [7]: 1 µg/mL (≈ 1.8 µM)
MIC [8]: 16 µg/mL (≈ 28.8 µM)
MIC [12]: 8 µg/mL (≈ 14.4 µM)
MIC [10]: 1 µg/mL (≈ 1.8 µM)
MIC [11]: > 64 µg/mL

NCC[C@H](O)C(=O)N[C@@H]1C[C@H](N)[C@@H](O[C@H]2O[C@H](CN)[C@@H](O)[C@H](O)[C@H]2O)[C@H](O)[C@H]1O[C@H]1O[C@H](CO)[C@@H](O)[C@H](N)[C@H]1O [AMIKACIN]
MIC [13]: 2 µg/mL (≈ 3.42 µM)
MIC [14]: 4 µg/mL (≈ 6.83 µM)
MIC [15]: 8 µg/mL (≈ 13.7 µM)
MIC [16]: 256 µg/mL (≈ 437 µM)
MIC [17]: 4 µg/mL (≈ 6.83 µM)
MIC [18]: 8 µg/mL (≈ 13.7 µM)
MIC [19]: 2 µg/mL (≈ 3.42 µM)
MIC [2]: 4 µg/mL (≈ 6.83 µM)
MIC [3]: 1 µg/mL (≈ 1.71 µM)
MIC [20]: 2 µg/mL (≈ 3.42 µM)
MIC [21]: 16 µg/mL (≈ 27.3 µM)
MIC [22]: 1 µg/mL (≈ 1.71 µM)
MIC [23, 32]: 16 µg/mL (≈ 27.3 µM)
MIC [24]: 2 µg/mL (≈ 3.42 µM)
MIC [6]: 2 µg/mL (≈ 3.42 µM)
MIC [10]: 1 µg/mL (≈ 1.71 µM)
MIC [11]: 8 µg/mL (≈ 13.7 µM)
MIC [25]: 1 µg/mL (≈ 1.71 µM)

[N-]=[N+]=NCC1OC(OC2C(O)C(OC3OC(CN)C(O)C(O)C3N)C(N)CC2(N)CO)C(O)C(N)C1O (stereo unspecified)
MIC [1]: 2 µg/mL (≈ 3.71 µM)
MIC [2]: 1 µg/mL (≈ 1.86 µM)
MIC [3]: 0.25 µg/mL (≈ 0.464 µM)
MIC [4]: 0.5 µg/mL (≈ 0.928 µM)
MIC [5]: > 128 µg/mL
MIC [6]: > 64 µg/mL
MIC [7]: 1 µg/mL (≈ 1.86 µM)
MIC [8]: 2 µg/mL (≈ 3.71 µM)
MIC [12]: 1 µg/mL (≈ 1.86 µM)
MIC [10]: 0.5 µg/mL (≈ 0.928 µM)
MIC [11]: > 64 µg/mL

NCC1OC(OC2C(N)CC(N)(CO)C(OC3OC(CO)C(O)C(N)C3O)C2O)C(N)C(O)C1O (stereo unspecified)
MIC [1]: 0.5 µg/mL (≈ 0.974 µM)
MIC [13]: 4 µg/mL (≈ 7.79 µM)
MIC [14]: > 128 µg/mL
MIC [15]: > 128 µg/mL
MIC [16]: > 128 µg/mL
MIC [18]: > 128 µg/mL
MIC [26]: > 128 µg/mL
MIC [19]: 8 µg/mL (≈ 15.6 µM)
MIC [2]: 0.5 µg/mL (≈ 0.974 µM)
MIC [3]: 0.25 µg/mL (≈ 0.487 µM)
MIC [27]: > 128 µg/mL
MIC [4]: 0.25 µg/mL (≈ 0.487 µM)
MIC [20]: > 128 µg/mL
MIC [28]: 4 µg/mL (≈ 7.79 µM)
MIC [29]: 1 µg/mL (≈ 1.95 µM)
MIC [5]: > 128 µg/mL
MIC [21]: > 128 µg/mL
MIC [22]: 16 µg/mL (≈ 31.2 µM)
MIC [30]: > 128 µg/mL
MIC [24]: > 128 µg/mL
MIC [6]: > 64 µg/mL
MIC [7]: 0.25 µg/mL (≈ 0.487 µM)
MIC [8]: 1 µg/mL (≈ 1.95 µM)
MIC ([9]; Salmonella enterica): 1 µg/mL (≈ 1.95 µM)
MIC [10]: 0.25 µg/mL (≈ 0.487 µM)
MIC [11]: > 64 µg/mL
MIC [25]: 4 µg/mL (≈ 7.79 µM)

CNC1C(O)C(OC2C(O)C(OC3OC([C@@H](C)N)CCC3N)C(N)CC2(N)CO)OCC1(C)O (stereo partly specified)
MIC [16]: 8 µg/mL (≈ 16.2 µM)
MIC [17]: 2 µg/mL (≈ 4.05 µM)
MIC [26]: 8 µg/mL (≈ 16.2 µM)
MIC [27]: 1 µg/mL (≈ 2.03 µM)
MIC [28]: 2 µg/mL (≈ 4.05 µM)
MIC [29]: 1 µg/mL (≈ 2.03 µM)
MIC [23, 32]: 8 µg/mL (≈ 16.2 µM)
MIC [30]: 0.5 µg/mL (≈ 1.01 µM)
MIC [24]: 2 µg/mL (≈ 4.05 µM)

GENTAMICIN
MIC [1]: 1 µg/mL
MIC [13]: 1 µg/mL
MIC [14]: 2 µg/mL
MIC [15]: 2 µg/mL
MIC [16]: 4 µg/mL
MIC [17]: 128 µg/mL
MIC [18]: 2 µg/mL
MIC [19]: 64 µg/mL
MIC [2]: 1 µg/mL
MIC [3]: 1 µg/mL
MIC [4]: 1 µg/mL
MIC [20]: 32 µg/mL
MIC [31]: 256 µg/mL
MIC [5]: 1 µg/mL
MIC ([23]; pseudomonas stuartii): 64 µg/mL
MIC [24]: 32 µg/mL
MIC [6]: 128 µg/mL
MIC [7]: 1 µg/mL
MIC [8]: 1 µg/mL
MIC ([9]; Salmonella enterica subsp. enterica serovar Typhimurium): 1 µg/mL
MIC [10]: 1 µg/mL
MIC [11]: 128 µg/mL

NCC1OC(OC2C(N)CC(N)(CO)C(OC3OC(CCl)C(O)C(N)C3O)C2O)C(N)C(O)C1O (stereo unspecified)
MIC [1]: 1 µg/mL (≈ 1.88 µM)
MIC [13]: 2 µg/mL (≈ 3.76 µM)
MIC [14]: 128 µg/mL (≈ 241 µM)
MIC [15]: > 256 µg/mL
MIC [16]: 128 µg/mL (≈ 241 µM)
MIC [18]: > 128 µg/mL
MIC [26]: > 256 µg/mL
MIC [19]: 8 µg/mL (≈ 15 µM)
MIC [2]: 1 µg/mL (≈ 1.88 µM)
MIC [3]: 0.25 µg/mL (≈ 0.47 µM)
MIC [27]: > 256 µg/mL
MIC [4]: 0.5 µg/mL (≈ 0.94 µM)
MIC [20]: > 256 µg/mL
MIC [28]: 16 µg/mL (≈ 30.1 µM)
MIC [29]: 1 µg/mL (≈ 1.88 µM)
MIC [5]: > 128 µg/mL
MIC [21]: 256 µg/mL (≈ 481 µM)
MIC [22]: 32 µg/mL (≈ 60.2 µM)
MIC [30]: 256 µg/mL (≈ 481 µM)
MIC [24]: > 256 µg/mL
MIC [6]: > 64 µg/mL
MIC [7]: 0.5 µg/mL (≈ 0.94 µM)
MIC [8]: 2 µg/mL (≈ 3.76 µM)
MIC ([9]; Salmonella enterica): 2 µg/mL (≈ 3.76 µM)
MIC [10]: 0.5 µg/mL (≈ 0.94 µM)
MIC [11]: > 64 µg/mL
MIC [25]: 8 µg/mL (≈ 15 µM)
